Each structure is given as a SMILES string.

Holding throughout (format): cell-based
The nature of series [1]: Cytotoxicity against human Raji cells assessed as cell viability at 100 molar ratio. The settings on record: read-out: Activity.
Series [2] concerns Raji. Put plainly: Inhibition of TPA-induced EBV-early antigen activation in human Raji cells assessed as EA activation at 100 molar ratio after 48 hrs relative to TPA. Conditions: human gammaherpesvirus 4. In a few lines: (§1)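 Raji cells (EBV genome-carrying, virus nonproducer) were grown in RPMI-1640 with 10% FBS. Cells at 1 × 10⁶/mL were held 48 h at 37 °C with 4 mM n-butyric acid, TPA 20 ng (32 pmol)/mL, and test compound in DMSO, dosed as a mol ratio to TPA. EA-positive cells in smears were scored by indirect immunofluorescence, with ≥500 cells counted, in triplicate. Results are given relative to the butyrate+TPA control (100%).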

Series [3] concerns Raji. Put plainly: Inhibition of TPA-induced EBV-early antigen activation in human Raji cells assessed as EA activation at 1000 molar ratio after 48 hrs relative to TPA. The settings on record: human gammaherpesvirus 4. The gist of the method:
as §1

Series [4] is described as follows: Cytotoxicity against human Raji cells assessed as cell viability at 10 molar ratio. The settings on record: read-out: Activity.
Series [5] can be described thus: Cytotoxicity against human Raji cells assessed as cell viability at 1000 molar ratio. Conditions: read-out: Activity.
Series [6] is described as follows: Cytotoxicity against human Raji cells assessed as cell viability at 500 molar ratio. The settings on record: read-out: Activity.
Series [7] deals with Raji. Put plainly: Inhibition of TPA-induced EBV-early antigen activation in human Raji cells assessed as EA activation at 500 molar ratio after 48 hrs relative to TPA. Conditions: human gammaherpesvirus 4. In a few lines: as §1
The test system of series [8] is Raji. Put plainly: Inhibition of TPA-induced EBV-early antigen activation in human Raji cells assessed as EA activation at 10 molar ratio after 48 hrs relative to TPA. The settings on record: human gammaherpesvirus 4. The gist of the method:
as §1

Regarding `CC(C)c1cc(=O)c2c(O)c([C@@H]3O[C@H](CO)[C@@H](O)[C@H](O)[C@H]3OC(=O)c3cc(O)c(O)c(O)c3)c(O)cc2o1`, the viability at 100 molar ratio in series [1] came to 80%. The EBV-EA activation relative to control (%) stood at 70.4% with Raji [2], 5.9% in the series on Raji [3], 26.8% in the series on Raji [7] and 94.8% with Raji [8]. Further, the viability at 10 molar ratio in series [4] came out at 80%. Further, in series [5], the viability at 1000 molar ratio came to 70%. Also, the viability at 500 molar ratio in series [6] worked out at 80%.

Consider `Cc1c(O)c(Cc2c(O)cc3oc(-c4ccc(O)c(O)c4)c(O[C@@H]4O[C@@H](C)[C@H](O)[C@@H](O)[C@H]4O)c(=O)c3c2O)c2oc(-c3ccc(O)c(O)c3)c(O[C@@H]3O[C@@H](C)[C@H](O)[C@@H](O)[C@H]3O)c(=O)c2c1O` [KUNZEAGIN A], for which the viability at 100 molar ratio in series [1] worked out at 80%. Also, the EBV-EA activation relative to control (%) with Raji [2] turned out to be 66.1%; in the series with Raji [3], 4.3%; in the series with Raji [7], 32.5%; with Raji [8], 90.5%. The viability at 10 molar ratio in series [4] turned out to be 80%. The viability at 1000 molar ratio in series [5] was 70%. Moreover, the viability at 500 molar ratio in series [6] stood at 80%.

With `CC(C)c1cc(=O)c2c(O)cc(O)c([C@@H]3O[C@H](CO)[C@@H](O)[C@H](O)[C@H]3OC(=O)c3cc(O)c(O)c(O)c3)c2o1`, the viability at 100 molar ratio in series [1] came to 80%. For the same compound, the EBV-EA activation relative to control (%) is 74.7% with Raji [2], 11.5% in the series on Raji [3], 31.6% in the series on Raji [7] and 100% in the series with Raji [8]. Moreover, the viability at 10 molar ratio in series [4] stood at 80%. In addition, in series [5], the viability at 1000 molar ratio turned out to be 70%. Also, the viability at 500 molar ratio in series [6] was 80%.

In the case of `CC(C)c1cc(=O)c2c(O)c([C@@H]3O[C@H](CO)[C@@H](O)[C@H](O)[C@H]3O)c(O)cc2o1`, in series [1], the viability at 100 molar ratio was determined as 80%. For the same compound, the EBV-EA activation relative to control (%) is 65% with Raji [2], 4.6% in the series on Raji [3], 23.7% in the series on Raji [7] and 91% in the series with Raji [8]. Besides, the viability at 10 molar ratio in series [4] was 80%. In series [5], the viability at 1000 molar ratio was determined as 70%. For the same compound, the viability at 500 molar ratio in series [6] stood at 80%.

For `O=C(O[C@@H]1Cc2c(O)cc(O)cc2O[C@@H]1c1cc(O)c(O)c(O)c1)c1cc(O)c(O)c(O)c1` [EPIGALOCATECHIN GALLATE], in series [1], the viability at 100 molar ratio was determined as 80%. The EBV-EA activation relative to control (%) in the series on Raji [2] was 68.1%; in the series on Raji [3], 6.4%; in the series with Raji [7] it was 34.9%; in the series with Raji [8] it was 87.7%. Besides, in series [4], the viability at 10 molar ratio was determined as 80%. In addition, the viability at 1000 molar ratio in series [5] is 70%. For the same compound, in series [6], the viability at 500 molar ratio was determined as 80%.

With `CC(C)c1cc(=O)c2c(O)cc(O)c([C@@H]3O[C@H](CO)[C@@H](O)[C@H](O)[C@H]3O)c2o1`, the viability at 100 molar ratio in series [1] was found to be 80%. Moreover, the EBV-EA activation relative to control (%) in the series on Raji [2] was found to be 72.5%; in the series on Raji [3] it was 9.1%; in the series with Raji [7], 29.6%; in the series on Raji [8] it was 100%. Moreover, the viability at 10 molar ratio in series [4] came out at 80%. Moreover, the viability at 1000 molar ratio in series [5] turned out to be 70%. Also, the viability at 500 molar ratio in series [6] amounted to 80%.

These data come from ChEMBL document CHEMBL1146502, “Dimeric flavonol glycoside and galloylated C-glucosylchromones from Kunzea ambigua” (J Nat Prod, 2004).
